# Active and inactive are the calls of the source. No cut-off for these calls is given here.
# What was measured:
# [1] = Cmax in Sprague-Dawley rat at 5 mg/kg, po; assay type: ADME, organism-based; set-up: dose 5 mg/kg, route oral; conditions: in vivo
# Procedure, shortened: (§1)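 Sprague-Dawley rats, n = 3 per experiment; solution in DMSO:PEG400 (1:9, v/v) given IV or oral; 5 mg/kg for both routes, and 30 mg/kg oral; plasma t1/2, Vss, clearance, Cmax, AUC and F% determined.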
# [2] = Plasma clearance in dog at 2.5 mg/kg, iv; assay type: ADME, organism-based, Canis lupus familiaris
# [3] = Cmax in Sprague-Dawley rat at 30 mg/kg, po; assay type: ADME, organism-based; set-up: dose 30 mg/kg, route oral; conditions: in vivo; procedure, shortened: as §1
# [4] = Volume of distribution at steady state in Sprague-Dawley rat at 5 mg/kg, iv; assay type: ADME, organism-based; conditions: in vivo, read-out: Vdss
# Procedure, shortened: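 Sprague-Dawley rats, n = 3 per experiment, each given a 5 mg/kg intravenous dose. The compound was formulated as a solution in DMSO:PEG400 (1:9, v/v). Plasma concentration–time data were used to derive pharmacokinetic parameters, including Vss.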
# [5] = Aqueous solubility of the compound at pH 7.2; assay type: physicochemical; conditions: buffer, read-out: solubility
# [6] = Tmax in human at 80 mg administered as single dose; assay type: ADME; conditions: in vivo
# [7] = Half life in human infected with HCV genotype 1 at 160 mg administered once daily for 2 days; assay type: ADME; conditions: in vivo
# Procedure, shortened: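 HCV GT1-infected patients (N=4) given 160 mg once daily for 2 days; plasma Cmax, AUC and t1/2 determined.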
# [8] = Ratio of drug level in Sprague-Dawley rat liver to plasma at 5 mg/kg, po after 12 hrs; assay type: ADME, organism-based
# Procedure, shortened: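 Male/female not given; Sprague-Dawley rats, n = 3 per experiment, single 5 mg/kg oral dose given as a solution in DMSO:PEG400 (1:9, v/v). Drug concentrations measured in liver tissue and plasma at 12 h and 24 h post-dose; value reported as the liver-to-plasma concentration ratio.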
# Rattus norvegicus = assay: AUC in Sprague-Dawley rat at 5 mg/kg, iv; assay type: ADME, organism-based; conditions: in vivo; procedure, shortened: as §1
# [9] = Inhibition of HCV genotype 2a NS5B RNA dependent RNA polymerase assessed as reduction in [3H]UTP incorporation in to RNA preincubated for 15 mins followed by [3H]UTP addition measured after 3 hrs by microbeta scintillation counting method; set-up: species or system Hepatitis C virus subtype 2a
# [10] = Half life in Sprague-Dawley rat at 30 mg/kg, po; assay type: ADME, organism-based; conditions: in vivo; procedure, shortened: as §1
# Canis familiaris [11] = assay: AUC in dog at 2.5 mg/kg, po; assay type: ADME, organism-based, Canis lupus familiaris; conditions: in vivo
# Hepatitis C virus [12] = assay: Antiviral activity against HCV genotype 1b Con1 infected in human HuH7 cells harboring HCV subgenomic bicistronic replicon after 3 days in presence of 40% human plasma by luciferase reporter gene assay; assay type: functional, cell-based, Hepacivirus hominis; conditions: genotype 1b Con1, Huh-7, 72 h
# Procedure, shortened: (§2)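 Subgenomic genotype 1a (H77) or 1b (Con1) replicons carrying firefly luciferase, transfected into Huh-7 cells. Replication inhibition was read as luciferase level in cell lysate on a luminometer and reported as EC50. Runs were done without human plasma or with 40% human plasma added, to assess inhibitor–protein binding.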
# Plasma = assay: Drug level in po dosed Sprague-Dawley rat plasma up to 24 hrs; assay type: ADME, organism-based; conditions: in vivo
# Procedure, shortened: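 Sprague-Dawley rats given oral doses; liver tissue and plasma levels measured at 12 and 24 h; liver:plasma ratio calculated.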
# Canis familiaris [13] = assay: AUC in dog at 2.5 mg/kg, iv; assay type: ADME, organism-based, Canis lupus familiaris; conditions: in vivo
# Hepatitis C virus [14] = assay: Antiviral activity against HCV genotype 1a H77 infected in human HuH7 cells harboring HCV subgenomic bicistronic replicon after 3 days by luciferase reporter gene assay; assay type: functional, cell-based, Hepacivirus hominis; conditions: genotype 1a H77, Huh-7, 72 h; procedure, shortened: as §2
# [15] = Ratio of drug level in dog liver to plasma at 2.5 mg/kg, po after 12 hrs; assay type: ADME, organism-based, Canis lupus familiaris
# [16] = test system: Hepatitis C virus (isolate H77); assay: Inhibition of HCV genotype 1a H77 NS5B RNA dependent RNA polymerase C316H mutant assessed as reduction in [3H]UTP incorporation in to RNA preincubated for 15 mins followed by [3H]UTP addition measured after 3 hrs by microbeta scintillation counting method
# Procedure, shortened: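 Standard NS5B polymerase inhibition assay using genotype 1a (H77) or 1b (BK) enzyme. RNA product formation was measured as ³H-UTP incorporated into RNA, read by scintillation counting. IC50 was calculated with a standard IC50 equation.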
# [17] = Tmax in human at 320 mg administered as single dose; assay type: ADME; conditions: in vivo
smiles,measurement,setting,value
COc1c(/C=C/c2ccc(NS(C)(=O)=O)cc2)cc(-n2ccc(=O)[nH]c2=O)cc1C(C)(C)C [ABT-072],Cmax,[1],280 ng/mL
same,clearance,[2],2.5 mL/min/kg
same,Cmax,[3],2000 ng/mL
same,Vd,[4],3.7 L/kg
same,solubility,[5],20.7 µM
same,Tmax,[6],5.1 h
same,half-life,[7],8.56 h
same,Kp at 12 h,[8],71
same,AUC,Rattus norvegicus,5730 ng·h/mL
same,IC50,[9],23000 nM
same,half-life,[10],3.5 h
same,AUC,Canis familiaris [11],14400 ng·h/mL
same,EC50,Hepatitis C virus [12],2.4 nM
same,Drug uptake,Plasma,Dose-dependent effect
same,AUC,Canis familiaris [13],16800 ng·h/mL
same,EC50,Hepatitis C virus [14],1.1 nM
same,Kp at 12 h,[15],11
same,inhibition,[16],inactive
same,Tmax,[17],8.8 h
